Type in all cases: functional
Experiment [1] has as its system Plasmodium falciparum. The experiment in a line: Relative activity against Plasmodium falciparum D6 compared to arteether as IC50 ratio.
In experiment [2] the test system is Plasmodium falciparum. The experiment in a line: Relative activity against Plasmodium falciparum D6 compared to artemisinin as IC50 ratio.
The subject of experiment [3] is Plasmodium falciparum. The experiment in a line: Relative activity against Plasmodium falciparum W-2 compared to of IC50 value of artemisinin as IC50 ratio.
Experiment [4] has as its system Plasmodium falciparum. The experiment in a line: Relative activity against Plasmodium falciparum W2 compared to arteether as IC50 ratio.
Experiment [5] relates to Plasmodium falciparum. The experiment in a line: Relative activity against Plasmodium falciparum FCR3 compared to artemisinin as IC50 ratio. A digest of the protocol: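 In vitro screen of P. falciparum strain FCR3 cultures by a modified Desjardins method. The value is the ratio of artemisinin activity to that of each fluorinated derivative.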

On to `CCO[C@H]1O[C@@H]2O[C@@]3(C)CC[C@H]4[C@H](C(F)F)CC[C@@H]([C@H]1C)[C@@]24OO3`, for which the Ratio in the experiment on Plasmodium falciparum [1] is reported as 0.3; in the experiment on Plasmodium falciparum [2] it was 1; with Plasmodium falciparum [3], 2; with Plasmodium falciparum [4], 1.5.
`C[C@@H]1CC[C@H]2[C@@](C)(O)[C@@H](OCc3cccc(F)c3)O[C@@H]3O[C@@]4(C)CC[C@@H]1[C@]32OO4`: the Ratio with Plasmodium falciparum [5] was 0.11.
`CCO[C@H]1O[C@@H]2O[C@@]3(C)CC[C@H]4[C@H](C)CC[C@@H]([C@]1(C)O)[C@@]24OO3`: the Ratio with Plasmodium falciparum [2] is 0.45; in the experiment with Plasmodium falciparum [3] it was 0.3.
On the same counts, the results for `C[C@@H]1CC[C@H]2[C@@](C)(O)[C@@H](OCC(F)(F)F)O[C@@H]3O[C@@]4(C)CC[C@@H]1[C@]32OO4` are 0.15 and 0.14.
On the same counts, the results for `CCO[C@H]1O[C@@H]2O[C@@]3(C)CC[C@H]4[C@H](C)CC[C@@H]([C@@]1(C)O)[C@@]24OO3` are 0.08 and 0.06.
Turning to `CCO[C@H]1O[C@@H]2O[C@@]3(C)CC[C@H]4[C@H](C=O)CC[C@@H]([C@H]1C)[C@@]24OO3`, the Ratio with Plasmodium falciparum [1] is listed as 0.1; with Plasmodium falciparum [2] it was 1.2; with Plasmodium falciparum [3] it was 1.4; in the experiment with Plasmodium falciparum [4], 0.8.
For the molecule `C[C@@H]1CC[C@H]2[C@@](C)(O)[C@@H](OCc3c(F)c(F)c(F)c(F)c3F)O[C@@H]3O[C@@]4(C)CC[C@@H]1[C@]32OO4`, the Ratio with Plasmodium falciparum [5] was determined as 0.1.
For `CCO[C@H]1O[C@@H]2O[C@@]3(C)CC[C@H]4[C@H](C)C(=O)C[C@@H]([C@H]1C)[C@@]24OO3`, the Ratio in the experiment with Plasmodium falciparum [1] is recorded as 0.05; in the experiment with Plasmodium falciparum [2], 0.5; in the experiment with Plasmodium falciparum [3] it was 1.2; in the experiment with Plasmodium falciparum [4], 0.6.
Take `C[C@@H]1CC[C@H]2[C@@](C)(O)[C@@H](OCc3ccccc3F)O[C@@H]3O[C@@]4(C)CC[C@@H]1[C@]32OO4`: the Ratio in the experiment with Plasmodium falciparum [5] is on record as 0.11.
Same read-out and setting: next, `C[C@H]1[C@@H](OCc2ccc(F)cc2)O[C@@H]2O[C@@]3(C)CC[C@H]4[C@H](C)CC[C@@H]1[C@@]24OO3`: 0.04.
For the molecule `C[C@H]1[C@@H](CC(F)F)O[C@@H]2O[C@@]3(C)CC[C@H]4[C@H](C)CC[C@@H]1[C@@]24OO3`, the Ratio came to 1.3 in the experiment on Plasmodium falciparum [1], 3.8 in the experiment on Plasmodium falciparum [2], 1.1 in the experiment with Plasmodium falciparum [3] and 0.73 with Plasmodium falciparum [4].
For `C[C@@H]1CC[C@H]2[C@@](C)(O)[C@@H](OCc3ccc(F)cc3)O[C@@H]3O[C@@]4(C)CC[C@@H]1[C@]32OO4`, the Ratio in the experiment with Plasmodium falciparum [5] was 0.1.
On to `C[C@@H]1CC[C@H]2[C@](C)(O)[C@@H](OCC(F)(F)F)O[C@@H]3O[C@@]4(C)CC[C@@H]1[C@]32OO4`, for which the figures for the Ratio in the experiment on Plasmodium falciparum [2] and with Plasmodium falciparum [3] were 1.8 and 1.5, respectively.
Turning to `CCO[C@H]1O[C@@H]2O[C@@]3(C)CC[C@H]4C(C)=C(F)C[C@@H]([C@H]1C)[C@@]24OO3`, the Ratio is recorded as 0.2 in the experiment with Plasmodium falciparum [1], 0.6 in the experiment with Plasmodium falciparum [2], 0.5 in the experiment with Plasmodium falciparum [3] and 0.3 in the experiment on Plasmodium falciparum [4].
Regarding `C[C@H]1[C@@H](CC(C)(F)F)O[C@@H]2O[C@@]3(C)CC[C@H]4[C@H](C)CC[C@@H]1[C@@]24OO3`, the Ratio was 0.4 in the experiment on Plasmodium falciparum [1], 1.2 in the experiment on Plasmodium falciparum [2], 0.5 in the experiment with Plasmodium falciparum [3] and 0.3 in the experiment with Plasmodium falciparum [4].
Take `CCO[C@H]1O[C@@H]2O[C@@]3(C)CC[C@H]4[C@H](C)C(F)(F)C[C@@H]([C@H]1C)C24OO3` (single isomer, unassigned): the Ratio was 0.5 in the experiment on Plasmodium falciparum [1], 1.4 with Plasmodium falciparum [2], 1.2 in the experiment with Plasmodium falciparum [3] and 0.8 in the experiment on Plasmodium falciparum [4].
